Data as given in ChEMBL document CHEMBL4014343 (J Med Chem, 2017).
Active and inactive are the calls of the source. No cut-off for these calls is given here.

How the values were obtained:
[1] = molecular target: Cyclin-dependent kinase 1/cyclin B1 (Homo sapiens) (UniProt P06493+P14635); test: Inhibition of recombinant human N-terminal GST/His6-tagged CDK1 (M1 to M297 residues)/Cyclin B1 (M1 to V433 residues) expressed in sf9 cells at 1 uM using RB-CTF as substrate by filter binding assay
How it was run: (§1)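 Single-point profiling at 1 μM in a 22-kinase panel, performed externally by ProQinase; activity read as residual percent of control.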

[2] = molecular target: Cyclin-dependent kinase 2/cyclin E1 (Homo sapiens) (UniProt P24864+P24941); test: Inhibition of recombinant human N-terminal GST-tagged CDK2 (M1 to L298 residues)/Cyclin E1 (M1 to A395 residues) expressed in sf9 cells at 1 uM using RB-CTF as substrate by filter binding assay; how it was run: as §1
[3] = molecular target: Cyclin-dependent kinase 4/cyclin D1 (Homo sapiens) (UniProt P11802+P24385); test: Inhibition of recombinant human N-terminal GST-tagged CDK4 (S4 to E303 residues)/Cyclin D1 (Q4 to I295 residues) expressed in sf9 cells at 1 uM using RB-CTF as substrate by filter binding assay; how it was run: as §1
[4] = molecular target: Aurora kinase B (Homo sapiens) (UniProt Q96GD4); test: Inhibition of human N-terminal GST/His6-tagged Aurora B (A2 to A344 residues) expressed in sf9 cells at 1 uM using tetra(LRRLSLG) as substrate by filter binding assay; how it was run: as §1
[5] = molecular target: Fibroblast growth factor receptor 1 (Homo sapiens) (UniProt P11362); test: Inhibition of human N-terminal GST/His6-tagged FGFR1 (G400 to R820 residues) expressed in baculovirus infected sf9 cells at 1 uM using Poly(Glu,Tyr)4:1 as substrate by filter binding assay; how it was run: as §1
[6] = molecular target: T1, Insulin-like growth factor 1 receptor (Homo sapiens, UniProt P08069); test: Inhibition of IGF1R phosphorylation at Tyr1161 residue in human MCF7 cells at 1 uM after 1 hr by Hoechst 33258 staining based immunohistochemical analysis; type: cell-based
How it was run: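 MCF7 treated 1 h (test agent 1 μM; PI3K inhibitor 10 μM; 0.1% DMSO mock), fixed in 4% PFA 15 min, permeabilised/blocked, anti-p-IGF-1R Y1161 (1:200) overnight at 4 °C, Alexa 594 secondary 1 h, nuclei with Hoechst 33258 (1 μg/mL).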

[7] = molecular target: T1, Insulin-like growth factor 1 receptor; test: Inhibition of IGF1R phosphorylation at Tyr1161 residue in human MCF7 cells at 0.5 uM after 1 hr by immunoblot analysis; type: cell-based
How it was run: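 MCF7 (DMEM/10% FBS, 24 h) treated with increasing concentrations for 1 h; 40 μg lysate on 10% SDS-PAGE, probed with p-IGF-1R (Y1161) antibody 1:1000 overnight at 4 °C; β-actin loading control, PI3K inhibitor positive control.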

[8] = molecular target: T1, Insulin-like growth factor 1 receptor; test: Inhibition of IGF1R in human MCF7 cells assessed as reduction in Akt phosphorylation at Ser473 residue at 1 uM after 15 mins by immunoblot analysis; type: cell-based
How it was run: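 MCF7 exposed to 1 μM and harvested at 15 min, 30 min, 1, 4 and 6 h; lysates immunoblotted with p-Akt (S473) antibody.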

MCF7 = test: Induction of apoptosis in human MCF7 cells at 0.5 uM after 24 hrs by Annexin V-FITC/propidium iodide staining based FACS analysis; type: functional, cell-based
How it was run: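 MCF7 grown 24 h in DMEM/10% FBS/1% PS, exposed 24 h, pelleted, stained with FITC-annexin V in HEPES binding buffer (pH 7.4, 1.8 mM CaCl2) 15 min dark at rt, then PI 10 min, analysed by flow cytometry; bortezomib positive control.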

CCRF-CEM = test: Growth inhibition of human CCRF-CEM cells incubated for 48 hrs by sulforhodamine B assay; type: functional, cell-based
EKVX = test: Growth inhibition of human EKVX cells incubated for 48 hrs by sulforhodamine B assay; type: functional, cell-based
HOP-62 = test: Growth inhibition of human HOP62 cells incubated for 48 hrs by sulforhodamine B assay; type: functional, cell-based
HOP-92 = test: Growth inhibition of human HOP92 cells incubated for 48 hrs by sulforhodamine B assay; type: functional, cell-based
NCI-H23 = test: Growth inhibition of human NCI-H23 cells incubated for 48 hrs by sulforhodamine B assay; type: functional, cell-based
NCI-H460 = test: Growth inhibition of human NCI-H460 cells incubated for 48 hrs by sulforhodamine B assay; type: functional, cell-based
NCI-H522 = test: Growth inhibition of human NCI-H522 cells incubated for 48 hrs by sulforhodamine B assay; type: functional, cell-based
HCC 2998 = test: Growth inhibition of human HCC2998 cells incubated for 48 hrs by sulforhodamine B assay; type: functional, cell-based
HCT-15 = test: Growth inhibition of human HCT15 cells incubated for 48 hrs by sulforhodamine B assay; type: functional, cell-based
SF-295 = test: Growth inhibition of human SF295 cells incubated for 48 hrs by sulforhodamine B assay; type: functional, cell-based
SNB-19 = test: Growth inhibition of human SNB19 cells incubated for 48 hrs by sulforhodamine B assay; type: functional, cell-based
SNB-75 = test: Growth inhibition of human SNB75 cells incubated for 48 hrs by sulforhodamine B assay; type: functional, cell-based
LOX IMVI = test: Growth inhibition of human LOXIMVI cells incubated for 48 hrs by sulforhodamine B assay; type: functional, cell-based
M14 = test: Growth inhibition of human M14 cells incubated for 48 hrs by sulforhodamine B assay; type: functional, cell-based
MDA-MB-435 = test: Growth inhibition of human MDA-MB-435 cells incubated for 48 hrs by sulforhodamine B assay; type: functional, cell-based
SK-MEL-28 = test: Growth inhibition of human SK-MEL-28 cells incubated for 48 hrs by sulforhodamine B assay; type: functional, cell-based
SK-MEL-5 = test: Growth inhibition of human SK-MEL-5 cells incubated for 48 hrs by sulforhodamine B assay; type: functional, cell-based
UACC-62 = test: Growth inhibition of human UACC62 cells incubated for 48 hrs by sulforhodamine B assay; type: functional, cell-based
How it was run: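 NCI-60 panel growth inhibition, run by the U.S. National Cancer Institute; GI50 values are means of two test series.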

OVCAR-5 = test: Growth inhibition of human OVCAR5 cells incubated for 48 hrs by sulforhodamine B assay; type: functional, cell-based
NCI/ADR-RES = test: Growth inhibition of human NCI/ADR-RES cells incubated for 48 hrs by sulforhodamine B assay; type: functional, cell-based
SK-OV-3 = test: Growth inhibition of human SKOV3 cells incubated for 48 hrs by sulforhodamine B assay; type: functional, cell-based
A498 = test: Growth inhibition of human A498 cells incubated for 48 hrs by sulforhodamine B assay; type: functional, cell-based
CAKI-1 = test: Growth inhibition of human Caki1 cells incubated for 48 hrs by sulforhodamine B assay; type: functional, cell-based
SN12C = test: Growth inhibition of human SN12C cells incubated for 48 hrs by sulforhodamine B assay; type: functional, cell-based
DU-145 = test: Growth inhibition of human DU145 cells incubated for 48 hrs by sulforhodamine B assay; type: functional, cell-based
Hs-578T = test: Growth inhibition of human Hs 578T cells incubated for 48 hrs by sulforhodamine B assay; type: functional, cell-based
MDA-MB-468 = test: Growth inhibition of human MDA-MB-468 cells incubated for 48 hrs by sulforhodamine B assay; type: functional, cell-based

## CN1CCN(CCO/N=C2/C(=C3/C(=O)Nc4ccccc43)Nc3ccccc32)CC1
[1]
  inhibition: inactive
[2]
  inhibition: inactive
[3]
  inhibition: inactive
[4]
  inhibition: inactive
[5]
  inhibition: inactive
[6]
  inhibition: Active
[7]
  inhibition: Active
[8]
  inhibition: Active
MCF7
  Activity: Active
CCRF-CEM
  growth inhibition (GI): Active
EKVX
  growth inhibition (GI): Active
HOP-62
  growth inhibition (GI): Active
HOP-92
  growth inhibition (GI): Active
NCI-H23
  growth inhibition (GI): Active
NCI-H460
  growth inhibition (GI): Active
NCI-H522
  growth inhibition (GI): Active
HCC 2998
  growth inhibition (GI): Active
HCT-15
  growth inhibition (GI): Active
SF-295
  growth inhibition (GI): Active
SNB-19
  growth inhibition (GI): Active
SNB-75
  growth inhibition (GI): Active
LOX IMVI
  growth inhibition (GI): Active
M14
  growth inhibition (GI): Active
MDA-MB-435
  growth inhibition (GI): Active
SK-MEL-28
  growth inhibition (GI): Active
SK-MEL-5
  growth inhibition (GI): Active
UACC-62
  growth inhibition (GI): Active
OVCAR-5
  growth inhibition (GI): Active
NCI/ADR-RES
  growth inhibition (GI): Active
SK-OV-3
  growth inhibition (GI): Active
A498
  growth inhibition (GI): Active
CAKI-1
  growth inhibition (GI): Active
SN12C
  growth inhibition (GI): Active
DU-145
  growth inhibition (GI): Active
Hs-578T
  growth inhibition (GI): Active
MDA-MB-468
  growth inhibition (GI): Active
